Source: ChEMBL document CHEMBL4311935, “Synthesis and antitumor activity of fluorouracil - oleanolic acid/ursolic acid/glycyrrhetinic acid conjugates” (Medchemcomm, 2019)
pIC50: −log10 of the molar value. Calls of active or inactive are those of the source. No cut-off for these calls is given here.

Columns and labels:
A549 [1] = assay: Cytotoxicity against human A549 cells assessed as cell growth inhibition after 48 hrs by MTT assay; format: functional, cell-based; conditions: A549, 48 h
MCF7 = assay: Cytotoxicity against human MCF7 cells assessed as cell growth inhibition after 48 hrs by MTT assay; format: functional, cell-based; conditions: MCF7, 48 h
Bel-7402 = assay: Cytotoxicity against human Bel7402 cells assessed as cell growth inhibition after 48 hrs by MTT assay; format: functional, cell-based; conditions: Bel-7402, 48 h
K562 = assay: Cytotoxicity against human K562 cells assessed as cell growth inhibition after 48 hrs by MTT assay; format: functional, cell-based; conditions: K562, 48 h
L02 = assay: Cytotoxicity against human LO2 cells assessed as cell growth inhibition after 48 hrs by MTT assay; format: cell-based; conditions: L02, 48 h
A549/TR = assay: Cytotoxicity against human A549/T cells assessed as cell growth inhibition after 48 hrs by MTT assay; format: functional, cell-based
NCI/ADR-RES = assay: Cytotoxicity against human MCF7/ADR cells assessed as cell growth inhibition after 48 hrs by MTT assay; format: functional, cell-based
Bel7402/5-FU = assay: Cytotoxicity against human Bel7402/5-FU cells assessed as cell growth inhibition after 48 hrs by MTT assay; format: functional, cell-based
K562/Adr = assay: Cytotoxicity against human K562/ADR cells assessed as cell growth inhibition after 48 hrs by MTT assay; format: functional, cell-based
A549 [2] = assay: Induction of apoptosis in human A549 cells assessed as stimulation of intracellular calcium influx by measuring fluorescence intensity at 10 to 15 uM after 48 hrs by Fluo-3/AM probe based flow cytometry analysis; format: functional, cell-based
Procedure, shortened: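 Cells were seeded in six-well plates for 24 h, then treated at 0, 10 or 15 μM for 48 h. They were harvested, washed three times in serum-free RPMI 1640 and loaded with Fluo-3 AM (0.5 μM) for 60 min. After two washes and resuspension in serum-free medium, fluorescence was measured immediately by flow cytometry.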

A549 [3] = assay: Induction of apoptosis in human A549 cells assessed as stimulation of ROS generation at 20 uM after 48 hrs by DCFH-DA staining-based flow cytometric analysis (reference value: 42.5 %); format: functional
A549 [4] = assay: Induction of apoptosis in human A549 cells assessed as stimulation of ROS generation at 25 uM after 48 hrs by DCFH-DA staining-based flow cytometric analysis (reference value: 42.5 %); format: functional
A549 [5] = assay: Induction of cell cycle arrest in human A549 cells assessed as accumulation at G1 phase at 10 uM after 48 hrs by RNase/propidium iodide staining based flow cytometry analysis (reference value: 70.63 %); format: functional
Procedure, shortened: (§1)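 A549 cells were grown in dishes for 24 h, then treated at 0, 10, 15 or 20 μM for 48 h. Cells were washed in cold PBS, fixed in cold 75% ethanol and held at −20 °C for 36 h. They were then treated with RNase A (100 μg mL–1) for 30 min and stained with propidium iodide (1 mg mL–1 stock) for 10 min in the dark before flow cytometry.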

A549 [6] = assay: Induction of cell cycle arrest in human A549 cells assessed as accumulation at G2 phase at 10 uM after 48 hrs by RNase/propidium iodide staining based flow cytometry analysis (reference value: 5.14 %); format: functional; procedure, shortened: as §1
A549 [7] = assay: Induction of cell cycle arrest in human A549 cells assessed as accumulation at S phase at 10 uM after 48 hrs by RNase/propidium iodide staining based flow cytometry analysis (reference value: 24.23 %); format: functional; procedure, shortened: as §1
A549 [8] = assay: Induction of cell cycle arrest in human A549 cells assessed as accumulation at G1 phase at 15 uM after 48 hrs by RNase/propidium iodide staining based flow cytometry analysis (reference value: 70.63 %); format: functional; procedure, shortened: as §1
A549 [9] = assay: Induction of cell cycle arrest in human A549 cells assessed as accumulation at G2 phase at 15 uM after 48 hrs by RNase/propidium iodide staining based flow cytometry analysis (reference value: 5.14 %); format: functional; procedure, shortened: as §1
A549 [10] = assay: Induction of cell cycle arrest in human A549 cells assessed as accumulation at S phase at 15 uM after 48 hrs by RNase/propidium iodide staining based flow cytometry analysis (reference value: 24.23 %); format: functional; procedure, shortened: as §1
A549 [11] = assay: Induction of cell cycle arrest in human A549 cells assessed as accumulation at G1 phase at 20 uM after 48 hrs by RNase/propidium iodide staining based flow cytometry analysis (reference value: 70.63 %); format: functional; procedure, shortened: as §1
A549 [12] = assay: Induction of cell cycle arrest in human A549 cells assessed as accumulation at G2 phase at 20 uM after 48 hrs by RNase/propidium iodide staining based flow cytometry analysis (reference value: 5.14 %); format: functional; procedure, shortened: as §1
A549 [13] = assay: Induction of cell cycle arrest in human A549 cells assessed as accumulation at S phase at 20 uM after 48 hrs by RNase/propidium iodide staining based flow cytometry analysis (reference value: 24.23 %); format: functional; procedure, shortened: as §1
A549 [14] = assay: Induction of apoptosis in human A549 cells assessed as early apoptotic cells at 10 uM after 48 hrs by AnnexinV-FITC/propidium iodide staining based flow cytometry analysis (reference value: 0.99 %); format: functional
A549 [15] = assay: Induction of apoptosis in human A549 cells assessed as late apoptotic cells at 10 uM after 48 hrs by AnnexinV-FITC/propidium iodide staining based flow cytometry analysis (reference value: 4.19 %); format: functional
A549 [16] = assay: Induction of apoptosis in human A549 cells assessed as early apoptotic cells at 15 uM after 48 hrs by AnnexinV-FITC/propidium iodide staining based flow cytometry analysis (reference value: 0.99 %); format: functional
A549 [17] = assay: Induction of apoptosis in human A549 cells assessed as late apoptotic cells at 15 uM after 48 hrs by AnnexinV-FITC/propidium iodide staining based flow cytometry analysis (reference value: 4.19 %); format: functional
A549 [18] = assay: Induction of apoptosis in human A549 cells assessed as early apoptotic cells at 20 uM after 48 hrs by AnnexinV-FITC/propidium iodide staining based flow cytometry analysis (reference value: 0.99 %); format: functional
A549 [19] = assay: Induction of apoptosis in human A549 cells assessed as late apoptotic cells at 20 uM after 48 hrs by AnnexinV-FITC/propidium iodide staining based flow cytometry analysis (reference value: 4.19 %); format: functional
A549 [20] = assay: Induction of apoptosis in human A549 cells assessed as activation of caspase-8 at 10 uM using FITC-DEVD-FMK as substrate after 48 hrs by flow cytometric analysis (reference value: 9.76 %); format: functional
A549 [21] = assay: Induction of apoptosis in human A549 cells assessed as activation of caspase-8 at 15 uM using FITC-DEVD-FMK as substrate after 48 hrs by flow cytometric analysis (reference value: 9.76 %); format: functional
A549 [22] = assay: Induction of apoptosis in human A549 cells assessed as activation of caspase-8 at 20 uM using FITC-DEVD-FMK as substrate after 48 hrs by flow cytometric analysis (reference value: 9.76 %); format: functional
A549 [23] = assay: Induction of apoptosis in human A549 cells assessed as activation of caspase-3 at 10 uM using FITC-DEVD-FMK as substrate after 48 hrs by flow cytometric analysis (reference value: 5.99 %); format: functional
A549 [24] = assay: Induction of apoptosis in human A549 cells assessed as activation of caspase-3 at 15 uM using FITC-DEVD-FMK as substrate after 48 hrs by flow cytometric analysis (reference value: 5.99 %); format: functional
A549 [25] = assay: Induction of apoptosis in human A549 cells assessed as activation of caspase-3 at 20 uM using FITC-DEVD-FMK as substrate after 48 hrs by flow cytometric analysis (reference value: 5.99 %); format: functional

`CC1(C)[C@@H](O)CC[C@]2(C)[C@H]3C(=O)C=C4[C@@H]5C[C@@](C)(C(=O)OCCCCCCCCn6cc(F)c(=O)[nH]c6=O)CC[C@]5(C)CC[C@@]4(C)[C@]3(C)CC[C@@H]12` was tested, and the pIC50 (A549 [1]) was 4.80, the pIC50 (MCF7) was 4.89 and the pIC50 (Bel-7402) was 4.68. The pIC50 (K562) was 5.01, the pIC50 (L02) was 4.68 and the pIC50 (A549/TR) was 4.68. It also gave a pIC50 (NCI/ADR-RES) of 4.63, a pIC50 (Bel7402/5-FU) of 4.70 and a pIC50 (K562/Adr) of 4.57. For the same compound, the Activity (A549 [2]) was “Active”, the Activity (A549 [3]) was 40.5% and the Activity (A549 [4]) was 34.9%. For the same compound, the Activity (A549 [5]) was 73.61%, the Activity (A549 [6]) was 5.58% and the Activity (A549 [7]) was 20.81%. It also gave an Activity (A549 [8]) of 76.07%, an Activity (A549 [9]) of 4.27% and an Activity (A549 [10]) of 19.66%. For the same compound, the Activity (A549 [11]) was 92.18%, the Activity (A549 [12]) was 2.81% and the Activity (A549 [13]) was 5.01%. For the same compound, the Activity (A549 [14]) was 1.61%, the Activity (A549 [15]) was 5.43% and the Activity (A549 [16]) was 2.71%. For the same compound, the Activity (A549 [17]) was 31.91%, the Activity (A549 [18]) was 3.5% and the Activity (A549 [19]) was 46.4%. The Activity (A549 [20]) was 9.26%, the Activity (A549 [21]) was 12.7% and the Activity (A549 [22]) was 32.4%. It also gave an Activity (A549 [23]) of 24.5%, an Activity (A549 [24]) of 50.9% and an Activity (A549 [25]) of 64.7%.
